Screens: PubChem BioAssay, several laboratories
APJ antag: blocks the human apelin receptor APJ. P35414. CHO-K1 APJ beta-arrestin complementation, luminescence. inhibition, % at 20 µM. 330,000 tested, 0.32% active. AID 2521;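 active means inhibition above about 40% at 20 µM, limit read from the data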;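 further: cells challenged with 10 nM apelin-13 agonist together with compound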
Target sequence (P35414 whole entry, looked up): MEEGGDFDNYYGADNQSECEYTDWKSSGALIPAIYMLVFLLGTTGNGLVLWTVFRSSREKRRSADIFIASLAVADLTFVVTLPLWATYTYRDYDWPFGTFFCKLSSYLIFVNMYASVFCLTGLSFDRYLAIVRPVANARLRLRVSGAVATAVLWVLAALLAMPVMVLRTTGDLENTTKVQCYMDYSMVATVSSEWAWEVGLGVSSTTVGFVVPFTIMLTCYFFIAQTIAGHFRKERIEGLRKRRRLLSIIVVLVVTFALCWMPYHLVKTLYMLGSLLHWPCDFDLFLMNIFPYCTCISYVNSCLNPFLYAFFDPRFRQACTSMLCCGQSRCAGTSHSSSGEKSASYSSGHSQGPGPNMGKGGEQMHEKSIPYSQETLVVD
PKA-R1A activ: activates the PKA-R1A holoenzyme complex; P00514+P68181; PKA-R1A dissociation, Cy5-IP20 fluorescence polarization; scaled: DMSO 0%, 113 µM cGMP 100%; activation, % at 11.4 µM; 340,000 tested, 0.083% active; AID 504707;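 active means percent activation above the mean of all tested compounds plus 3 SD, cut at about 19% in these data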;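 further: higher means more PKAc released from R1A so a rise in polarization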
CCR6 antag: antagonists of human CCR6 receptor; AID 493098; P51684; CHO-K1 CCR6 PathHunter beta-arrestin, luminescence, CCL20-stimulated; 340,000 tested, 0.49% active; inhibition, % at 20 µM;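 active means compounds whose inhibition of the agonist-driven luminescence signal at 20 µM reaches about 50%, limit read from the data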;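 further: cells stimulated with CCL20 at 14 nM final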
APJ agonist: APJ receptor agonism | 330,000 tested, 0.11% active | activation, % at 20 µM | AID 2520 | CHO-K1 APJ PathHunter beta-arrestin, luminescence; 0% DMSO wells, 100% apelin | P35414;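 active means activation more than six SD over the plate average, tested at 20 µM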
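system = engineered CHO-K1 APJ arrestin reporter cells | input = 1000 cells per well | timing = overnight seeding, 90 min compound at 25 °C, 1 h detection | measured by = enzyme-fragment complementation luminescence | read-out = beta-arrestin recruitment to APJ as agonist activity, luminescent signal | control set = negative DMSO alone, positive Apelin-13 at 10 nM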
PKA-R2B activ: activates the human PKA-R2B holoenzyme complex | PKA-R2B holoenzyme dissociation, Cy5-IP20 fluorescence polarization; R2B truncated from residue 108, S112A mutant; 0% DMSO only, 100% 113 µM cGMP | AID 504700 | 340,000 tested, 0.079% active | activation, % at 11.4 µM;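 active means activation above a cutoff set at the mean over all compounds plus 3 SD, cut at about 18% in these data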;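 further: higher means more holoenzyme dissociation and a rise in polarization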
CXCR6 inh: blocks human CXCR6 beta-arrestin recruitment. AID 602244. 360,000 tested, 0.36% active. inhibition, % at 20 µM. CHO-K1 PathHunter CXCR6 beta-arrestin, luminescence. O00574; in the data active means inhibition above about 34%, passing the limit was not always enough;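 further: antagonist mode with CXCL16 agonist at 10 nM final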
Hits are given with their value; i = inactive; nt = no result given. An excerpt weighted towards active compounds, which were near 0.88% of everything screened.

SMILES	APJ antag	PKA-R1A activ	CCR6 antag	APJ agonist	PKA-R2B activ	CXCR6 inh
CCC(=O)NC(c1ccc(C)cc1)c1cc([N+](=O)[O-])c2cccnc2c1O (stereo not given)	nt	i	i	nt	i	51
N#C/C(=C/C1=C(N2CCOCC2)C(=C/c2ccc(Cl)cc2Cl)/CC1)C(=O)Nc1ccccc1F	nt	i	i	nt	i	i
CN(C)C(CNC(=O)Cc1cccc(C(F)(F)F)c1)c1ccccc1 (stereo not given)	i	i	i	i	i	i
CCN1/C(=C\C=C2\C(=O)N(C)C(=S)N2C)Sc2ccccc21	i	i	i	19	i	i
CC(=O)Nc1cc(-c2ccc(N(C)C)cc2)cn2c(-c3ccc(F)c(Cl)c3)cnc12	nt	nt	nt	nt	nt	i
O=C1Nc2ccccc2C1=Nc1cccc(Cl)c1	i	i	i	i	i	i
Oc1ccc(N=Nc2nc(-c3ccccc3)c(-c3ccccc3)[nH]2)cc1	54	i	67	i	i	53
COc1ccc(C(C#N)=C2C=C(Cl)C(=NO)C=C2Cl)cc1	nt	i	nt	nt	i	i
CCc1nc2ccc(C(=O)NCCCN3CCCC3=O)cn2c1N(C=O)CC	nt	nt	nt	nt	nt	i
COc1cc(/C=C2\COC/C(=C\c3cc(OC)c(OC)c(OC)c3)C2=O)cc(OC)c1OC	nt	i	55	nt	i	39
O=C(NCc1cccnc1)c1cc(C2CCCCN2S(=O)(=O)Cc2ccccc2)on1 (stereo not given)	nt	nt	nt	nt	nt	i
COc1cc(/C=C2\SC(N)=NC2=O)cc(Cl)c1O	i	i	i	i	i	i
O=C(NCc1ccc(F)cc1)c1cc(C2CCCN(C(=O)CCCc3ccccc3)C2)on1 (stereo not given)	nt	nt	nt	nt	nt	i
Cc1ccccc1C(=O)NC(=S)Nc1ccc(Oc2ccc(Cl)cc2)cc1	i	i	53	i	i	i
C=CCn1nc([N+](=O)[O-])nc1Sc1cccc2cccnc12	i	i	63.8	i	i	46.9
Cc1ccc(C(=O)ONc2ccc(N=O)cc2)cc1	i	i	i	i	i	i
O=C1/C(=C/c2ccc([N+](=O)[O-])cc2)C=C(c2ccccc2)N1c1ccc(O)cc1	i	i	54	i	i	38
O=[N+]([O-])c1cccc(/C=N\N=C2c3ccccc3-c3ccccc32)c1O	54	i	69	i	i	43
O=C(O)c1ccccc1NS(=O)(=O)c1ccc(NN=Cc2ccccc2F)c([N+](=O)[O-])c1	i	i	i	i	22.6	i
CCN(CC)S(=O)(=O)c1ccc(N=Nc2cc(C)cc(Br)c2O)cc1	i	i	58	i	i	42
COc1cccc(Nc2nc(C(N)Cc3ccc(C(F)(F)F)cc3)cs2)n1 (stereo not given)	nt	nt	nt	nt	nt	i
CSc1ncccc1C(=O)OCC(=O)c1cc2ccccc2o1	i	i	50	i	i	i
Cc1cc(C)n2c(NC3CCCCC3)c(-c3cccnc3)nc2n1	nt	nt	nt	nt	nt	i
CC(=O)NC(c1ccc(C)cc1)c1cc([N+](=O)[O-])c2cccnc2c1O (stereo not given)	i	i	nt	i	i	48
CN(C)C(=S)N=c1ssc(=S)n1Cc1ccccc1	nt	i	51	nt	i	i
SMILES	APJ antag	PKA-R1A activ	CCR6 antag	APJ agonist	PKA-R2B activ	CXCR6 inh
CCN(CC)c1ccc(/C=C2\CCC(/C=C(\C#N)C(=O)Nc3ccccc3F)=C2N2CCOCC2)cc1	nt	i	91.2	nt	i	i
COc1ccc(NC(=O)Nc2nnc([C@@H]3C[C@H](O)[C@@H](CO)O3)s2)cc1	nt	nt	nt	nt	nt	i
Cc1ccccc1-c1nn(-c2ccc(F)cc2F)cc1CNC1CC1	i	nt	i	i	nt	i
CC(C)(C)c1cnnn1-c1ccc(C=O)cc1	i	i	i	i	i	i
O=C(O)c1ccccc1C(=O)Nc1ccccc1	i	i	i	i	i	i
COc1ccccc1CN(CC(=O)NCc1ccco1)C(=O)CNS(=O)(=O)c1ccc(C)cc1	i	i	i	i	i	i
COc1cc(C(=O)NC(=S)Nc2ccc([N+](=O)[O-])cc2)cc(OC)c1OC	41	i	i	i	i	i
O=C(CCn1cnc2ccccc2c1=O)Nc1nc(-c2ccc(Br)cc2)cs1	i	i	i	23.1	i	i
Cc1cc(/C=C(\C#N)C(=O)NCCc2c[nH]c3ccccc23)c(C)n1C	i	i	i	i	i	i
CCOC(=O)COc1ccccc1/C=C\[N+](=O)[O-]	nt	i	69	nt	i	45
COc1ccc(C(O)c2nc(-c3ccccc3)cs2)cc1 (stereo not given)	nt	nt	nt	nt	nt	i
O=C(NC(=S)Nc1ccc(C(=O)N2CCOCC2)cc1)c1ccc([N+](=O)[O-])cc1	i	i	63	i	i	i
O=C1/C(=C/c2ccc(O)c([N+](=O)[O-])c2)SC(=S)N1Cc1ccccc1	50	i	54	i	i	44
O=C(N/N=C/c1ccncc1)C1CC1(c1ccccc1)c1ccccc1 (stereo not given)	i	i	i	i	i	i
CC(C)C(NC(=O)C1CCCCC1)C(=O)NCc1ccccn1 (stereo not given)	i	i	i	i	i	i
CC(C)(C)c1cnnn1-c1ccc(C(=O)CCl)cc1	i	i	65	i	i	i
CCCCc1c(-c2cccc(Cl)c2)ncn1CCc1ccccc1OC	nt	nt	nt	nt	nt	i
CC1=NN(C(N)=S)C(=O)C1N=Nc1c(Cl)cc([N+](=O)[O-])cc1Cl (stereo not given)	i	i	57.5	i	i	39.7
COc1ccccc1COCC(O)CN(Cc1ccco1)Cc1ccccc1O (stereo not given)	i	i	87.7	i	i	i
CCN1C(c2ccccc2)=C(c2ccccc2)S/C1=C/C=C1\SC(=S)N(C)C1=O	nt	i	i	nt	i	i
COCC(C)n1c(SCc2ccc(C(=O)OC)cc2)nc2ccccc2c1=O (stereo not given)	i	i	i	i	i	i
On1ccccc1=S	nt	i	83.2	nt	i	74.6
O=C(CS(=O)(=O)Cc1ccccc1)NCc1ccc2c(c1)OCO2	i	i	52	i	i	i
O=C(CNc1ccccc1Cl)c1ccc(Br)cc1	i	i	i	i	i	i
CC(C)(C)OC(=O)N[C@@H](Cc1ccccc1)c1nnc(S(=O)(=O)Cc2cccc(F)c2)o1	i	nt	69	i	nt	nt
COC(=O)C1C(=O)C2=C(CC1C)NC(C)=C(C(=O)OC1CCCC1)C2c1ccc(N(C)C)cc1 (stereo not given)	i	i	i	i	i	i
NS(=O)(=O)c1ccc(NC(=O)COC(=O)c2ccc([N+](=O)[O-])s2)cc1	i	i	i	17	i	i
O=C(Nc1cc(Cl)ccc1Cl)C1Cc2ccccc2O/C1=N\O (stereo not given)	i	i	i	i	i	i
